This is an account of results in ChEMBL document CHEMBL1127046, “Antitumor agents. 3. Synthesis and biological activity of 4 beta-alkyl derivatives containing hydroxy, amino, and amido groups of 4'-O-demethyl-4-desoxypodophyllotoxin as antitumor agents” (J Med Chem, 1993).

Assay [1] in a line: Inhibition of DNA topoisomerase II from rat liver measured as 50% reduction in the amount of minicircle DNA relative to the control.
For assay [2], the system named is L1210. As to the kind of experiment: The number of mice survived for 30 days at the dose of 20 (mg/kg/day). Type of assay: functional, Mus musculus.
In a further assay the target is Tubulin (Bos taurus, UniProt Q6B856+Q862L2+Q862F3). As to the kind of experiment: Drug concentration needed to produce a 50% reduction of bovine brain tubulin polymerization relative to the control.
Assay [3] concerns L1210. Briefly: Antitumor activity in vivo expressed as the percentage increase in life span at the dose of 20 (mg/kg/day). Type of assay: functional, Mus musculus.
In assay [4] the test system is P388. As to the kind of experiment: Cytotoxicity against P388 leukemia. Type of assay: functional, cell-based. The settings on record: Mus musculus.
The test system of assay [5] is Lewis lung carcinoma cell line. As to the kind of experiment: Mean body weight change after inoculation of 3.2 x 10 e 5 cells iv and administration of compounds iv from days 1-5 at the dose of 2.3 (mg/kg/day). Type of assay: functional, Mus musculus. A digest of the protocol:
(§1)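 Male BDF1 mice (5 weeks) given 3.2 x 10^5 Lewis lung carcinoma cells iv on day 0, then dosed iv on days 1–5. Seven mice per group, 14 controls. Mean body weight change (g) taken from day 0 to day 6.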

The nature of assay [6]: Inhibition of growth of lung small cell carcinoma RERF-LC-MA cell line. Type of assay: functional. The settings on record: Homo sapiens; read-out: ED50 (the source's name). In outline: (§2)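 Cells were seeded and cultured for 24 h, then exposed to drug for 96 or 4 h. Cells were counted by hemocytometer. IC50 is the concentration giving a 50% reduction in cell number relative to control.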

The test system of another assay is A549. As to the kind of experiment: Inhibition of growth lung non-small cell carcinoma A-549 cell line. Type of assay: functional. The following applies: Homo sapiens, read-out: ED50 (the source's name). A digest of the protocol: as §2
The species entered for a further assay is Homo sapiens. Briefly: Inhibition of growth of hepatoma HLE cell line. Type of assay: functional. The following applies: read-out: ED50 (the source's name). In outline: as §2
Another assay concerns COLO 320DM. As to the kind of experiment: Inhibition of growth of colon cancer COLO 320DM cell line. Type of assay: functional. The settings on record: Homo sapiens, read-out: ED50 (the source's name). In outline: as §2
Assay [7] in a line: Inhibition of growth of renal cancer G-402 cell line. Type of assay: functional. The settings on record: Homo sapiens, read-out: ED50 (the source's name). A digest of the protocol: (§3)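 Human tumour cell lines plated and grown 24 h in a CO2 incubator, then exposed to compound for 96 or 4 h. Cells counted by hemocytometer. IC50 is the concentration giving 50% reduction in cell number versus untreated control.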

Assay [8] can be described thus: Inhibition of growth of lung non-small cell carcinoma PC-7 cell line. Type of assay: functional. The following applies: Homo sapiens, read-out: ED50 (the source's name). In outline:
as §2

The test system of assay [9] is Lewis lung carcinoma cell line. As to the kind of experiment: Mean body weight change after inoculation of 3.2 x 10 e 5 cells iv and administration of compounds iv from days 1-5 at the dose of 0.77 (mg/kg/day). Type of assay: functional, Mus musculus. A digest of the protocol:
as §1

The nature of assay [10]: Inhibition of growth of colon carcinoma COLO 2-1 cell line. Type of assay: functional. The following applies: Homo sapiens, read-out: ED50 (the source's name). In outline:
as §2

For assay [11], the system named is P388. As to the kind of experiment: Antitumor activity in vivo expressed as the percentage increase in life span at the P388 dose of 2.3 (mg/kg/day). Type of assay: functional, Mus musculus. A digest of the protocol: (§4)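 P388 leukaemia, 1 × 10^6 cells given sc to male CDF1 mice (5 weeks old) on day 0. Drug was dosed iv on days 1–5 in saline with 3.5% DMSO and 6.5% Tween 80. Groups had 7 mice; controls had 10. ILS was calculated from mean survival time of treated versus control mice, excluding 30-day survivors.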

For assay [12], the system named is Lewis lung carcinoma cell line. As to the kind of experiment: Mean body weight change after inoculation of 3.2 x 10 e 5 cells iv and administration of compounds iv from days 1-5 at the dose of 1.3 (mg/kg/day). Type of assay: functional, Mus musculus. A digest of the protocol: as §1
For assay [13], the system named is Lewis lung carcinoma cell line. As to the kind of experiment: Mean body weight change after inoculation of 3.2 x 10 e 5 cells iv and administration of compounds iv from days 1-5 at the dose of 4 (mg/kg/day). Type of assay: functional, Mus musculus. In outline: as §1
Assay [14] concerns Lewis lung carcinoma cell line. Briefly: Mean body weight change after inoculation of 3.2 x 10 e 5 cells iv and administration of compounds iv from days 1-5 at the dose of 7 (mg/kg/day). Type of assay: functional, Mus musculus. In outline:
as §1

Assay [15] has as its system Lewis lung carcinoma cell line. As to the kind of experiment: Increased life span at the lewis lung dose of 2.3 (mg/kg/day). Type of assay: functional, Mus musculus.
Assay [16] in a line: Inhibition of growth of hepatoma HLF cell line. Type of assay: functional. The following applies: Homo sapiens, read-out: ED50 (the source's name). In outline: as §2
Assay [17] deals with Lewis lung carcinoma cell line. As to the kind of experiment: Increased life span at the lewis lung dose of 4 (mg/kg/day). Type of assay: functional, Mus musculus.
The test system of assay [18] is P388. As to the kind of experiment: Antitumor activity in vivo expressed as the percentage increase in life span at the P388 dose of 4 (mg/kg/day). Type of assay: functional, Mus musculus. A digest of the protocol: as §4
For assay [19], the system named is Lewis lung carcinoma cell line. Briefly: Increased life span at the lewis lung dose of 0.77 (mg/kg/day). Type of assay: functional, Mus musculus.
Assay [20] relates to Lewis lung carcinoma cell line. Briefly: Percentage inhibition of tumor growth at the lewis lung dose of 4 (mg/kg/ day). Type of assay: functional, Mus musculus. In outline: (§5)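 Lewis lung carcinoma fragments (2 mm3) implanted sc into male BDF1 mice (5 weeks) on day 0. Compound given iv on days 4–8, in saline or saline with 3.5% DMSO and 6.5% Tween 80. Seven mice per group, 10 controls. Percent inhibition from mean tumour weight versus control on day 17; p<0.05, 0.01 or 0.001 versus control.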

In assay [21] the test system is Lewis lung carcinoma cell line. As to the kind of experiment: Increased life span at the lewis lung dose of 7 (mg/kg/day). Type of assay: functional, Mus musculus.
In assay [22] the test system is Lewis lung carcinoma cell line. As to the kind of experiment: Percentage inhibition of tumor growth at the lewis lung dose of 7 (mg/kg/ day). Type of assay: functional, Mus musculus. In outline:
as §5

Assay [23] concerns Lewis lung carcinoma cell line. Briefly: Increased life span at the lewis lung dose of 1.3 (mg/kg/day). Type of assay: functional, Mus musculus.
In a further assay the test system is Mus musculus. Briefly: The number of mice survived for 30 days at the dose of 5 (mg/kg/day). Type of assay: functional.
The test system of assay [24] is P388. Briefly: Antitumor activity in vivo expressed as the percentage increase in life span at the P388 dose of 1..3 (mg/kg/day). Type of assay: functional, Mus musculus. In outline: as §4
Another assay concerns SBC-3. As to the kind of experiment: Inhibition of growth of lung small cell carcinoma SBC-3 cell line. Type of assay: functional. The settings on record: Homo sapiens, read-out: ED50 (the source's name). A digest of the protocol:
as §3

A further assay deals with ACHN. As to the kind of experiment: Inhibition of growth of renal cancer ACHN cell line. Type of assay: functional. The following applies: Homo sapiens, read-out: ED50 (the source's name). A digest of the protocol: as §3

Structures are written as SMILES.

What is called IC50 is the concentration that inhibits the measured activity by half. Low readings indicate greater potency in that assay, high ones weaker potency in that assay. Consider `CCCCCCN(C)CC[C@@H]1c2cc3c(cc2[C@@H](c2cc(OC)c(O)c(OC)c2)[C@H]2C(=O)OCC12)OCO3.Cl` (stereo partly drawn), for which the IC50 in assay [1] was 61.4 µM; against Tubulin, greater than 167 µM; in the assay on P388 [4], 0.019 µM. The Survivors in the assay with L1210 [2] was determined as 6. Also, in the assay with L1210 [3], the ILS max came to 106%.
As usually defined, the Inhibition is the percentage by which the read-out fell short of the control. A higher Inhibition goes with a strong effect. For `COc1cc([C@@H]2c3cc4c(cc3[C@@H](CCN(C)CCN3CCCCC3)C3COC(=O)[C@@H]32)OCO4)cc(OC)c1O.Cl.Cl` (stereo partly drawn), the bwc in [5] is listed as -0.6 g; in assay [9], 0.7 g; in assay [12], 0.1 g; in [13], -1 g; in assay [14] it was -3.5 g. In addition, the EC50 in [6] amounted to 27 µg/mL; with A549, 1.8 µg/mL; in the assay filed under Homo sapiens, 0.36 µg/mL; in the assay on COLO 320DM, 3.2 µg/mL; in assay [7], 0.35 µg/mL; in [8] it was 4.4 µg/mL. The EC50 in assay [10] amounted to 29 µg/mL; in assay [16], 4 µg/mL; in the assay with SBC-3, 0.54 µg/mL; in the assay with ACHN, 2.7 µg/mL. Moreover, the IC50 in assay [1] was 60.9 µM; against Tubulin, greater than 167 µM. Also, the ILS max is 165% in the assay with P388 [11]; 75% in assay [15]; 108% in assay [17]; 259% with P388 [18]; 20% in assay [19]; 55% in [21]. The ILS max is 14% in assay [23] and 131% with P388 [24]. The Inhibition in [20] turned out to be 72%; in [22], 97%. In the assay on Mus musculus, this molecule yielded a Survivors of 6.
